Measured values of several laboratories.
Lines come from different studies, so protocols differ.
ABL1 M351T: Tyrosine-protein kinase ABL1 (ABL1, Homo sapiens, UniProt P00519, M351T)
ABL1 H396P non-phosphorylated: Tyrosine-protein kinase ABL1, non-phosphorylated (ABL1, Homo sapiens, UniProt P00519, H396P)
ABL1 H396P: Tyrosine-protein kinase ABL1 (ABL1, Homo sapiens, UniProt P00519, H396P)
ABL1 T315I non-phosphorylated: Tyrosine-protein kinase ABL1, non-phosphorylated (ABL1, Homo sapiens, UniProt P00519, T315I)
ABL1 F317I non-phosphorylated: Tyrosine-protein kinase ABL1, non-phosphorylated (ABL1, Homo sapiens, UniProt P00519, F317I)
ABL1 Y253F phosphorylated: Tyrosine-protein kinase ABL1, phosphorylated (ABL1, Homo sapiens, UniProt P00519, Y253F)
ABL1 non-phosphorylated: Tyrosine-protein kinase ABL1, non-phosphorylated (ABL1, Homo sapiens, UniProt P00519)
ABL1 E255K phosphorylated: Tyrosine-protein kinase ABL1, phosphorylated (ABL1, Homo sapiens, UniProt P00519, E255K)
ABL1 Q252H phosphorylated: Tyrosine-protein kinase ABL1, phosphorylated (ABL1, Homo sapiens, UniProt P00519, Q252H)
ABL1 F317L non-phosphorylated: Tyrosine-protein kinase ABL1, non-phosphorylated (ABL1, Homo sapiens, UniProt P00519, F317L)
ABL1 F317L phosphorylated: Tyrosine-protein kinase ABL1, phosphorylated (ABL1, Homo sapiens, UniProt P00519, F317L)

| SMILES | target | observed | technique | concentration | remaining binding [%] |
| --- | --- | --- | --- | --- | --- |
| C[C@H]1CCN(c2nccc(-c3cnn4ncccc34)n2)C1 | ABL1 M351T | binding | – | 1 µM | 75 |
| CC(C)CC(=O)N1CCc2nc(-c3ccc(Br)cc3)nc(N(C)Cc3ccccc3)c2C1 | ABL1 H396P non-phosphorylated | cell-free assay | competition with immobilised ligand | 0.1 µM | 68 |
| CN(C)c1ncc(F)c(-c2cnn3ncccc23)n1 | ABL1 H396P | binding | – | 1 µM | 80 |
| c1cncc(-c2cccc(Nc3nccc(NC4CCCCC4)n3)c2)c1 | ABL1 T315I non-phosphorylated | binding | competition with immobilised ligand | 10 µM | 79 |
| O=C(O)[C@@H]1[C@@H](Cn2nnc3ccccc3c2=O)CC[C@H]1C(=O)c1ccc(OCCC2CCOCC2)cc1 | ABL1 H396P non-phosphorylated | cell-free assay | competition with immobilised ligand | 1 µM | 97 |
| COc1cnc(Nc2cccc(S(N)(=O)=O)c2)nc1N1CCN(c2ccccc2)CC1 | ABL1 F317I non-phosphorylated | binding | competition with immobilised ligand | 1 µM | 94 |
| O=C(c1ccc(Nc2ncc(Cl)c(-c3ccc(Cl)s3)n2)cc1)N1CCC(N2CCCC2)CC1 | ABL1 Y253F phosphorylated | binding | competition with immobilised ligand | 1 µM | 5 |
| O=C(NCC1CCOCC1)c1n[nH]cc1NC(=O)c1c(F)cccc1F | ABL1 Y253F phosphorylated | binding | competition with immobilised ligand | 1 µM | 86 |
| Nc1ncc2c(n1)-c1c([nH]c3ccc(C#CC4CC4)cc13)CCCC2 | ABL1 F317I non-phosphorylated | binding | competition with immobilised ligand | 1 µM | 84 |
| CO[C@H]1CC[C@H](CNc2ccc(S(=O)(=O)NC(=O)c3ccc(N4CCN(CC5=C(c6ccc(Cl)cc6)CC(C)(C)CC5)CC4)cc3Oc3cnc4[nH]ccc4c3)cc2[N+](=O)[O-])CC1 | ABL1 non-phosphorylated | cell-free assay | competition with immobilised ligand | 1 µM | 71 |
| N[C@H]1CCN(c2nccc(-c3cnn4ncccc34)n2)C1 | ABL1 H396P | binding | – | 1 µM | 58 |
| O=C1NC(c2ccccn2)Sc2ccccc21 (stereo not drawn) | ABL1 E255K phosphorylated | binding | competition with immobilised ligand | 1 µM | 77 |
| Cc1cnc(Nc2ccc(C(=O)N3CCC(N4CCCC4)CC3)cc2)nc1-c1cc2ccccc2s1 | ABL1 Q252H phosphorylated | binding | competition with immobilised ligand | 1 µM | 1.4 |
| CN(c1nccc(-c2cnn3ncccc23)n1)C1CC1 | ABL1 M351T | binding | – | 1 µM | 100 |
| N#CC1(c2ccccn2)CCN(Cc2cc(C(=O)N3CCCC3)c(=O)n3ccccc23)CC1 | ABL1 Q252H phosphorylated | cell-free assay | competition with immobilised ligand | 1 µM | 90 |
| O=C(c1ccc(Nc2ncc(Cl)c(-c3cc4ccccc4s3)n2)cc1)N1CCC(N2CCCC2)CC1 | ABL1 non-phosphorylated | binding | competition with immobilised ligand | 1 µM | 17 |
| COc1cnc(Nc2cccc(S(N)(=O)=O)c2)nc1N1CCN(c2ccccc2)C(=O)C1 | ABL1 Y253F phosphorylated | binding | competition with immobilised ligand | 1 µM | 82 |
| COc1ncc2cc3ccccc3nc2c1C#N | ABL1 F317L non-phosphorylated | cell-free assay | competition with immobilised ligand | 5 µM | 100 |
| O=C(NC[C@@H]1[C@H]2CN(C(=O)OCc3cc(C(F)(F)F)cc(C(F)(F)F)c3)C[C@@H]12)c1ccc2[nH]nnc2c1 | ABL1 E255K phosphorylated | binding | competition with immobilised ligand | 1 µM | 92 |
| CN(CCCC(F)(F)F)c1nccc(-c2cnn3ncccc23)n1 | Tyrosine-protein kinase ABL1 (ABL1, Homo sapiens, UniProt P00519, F317L) | binding | – | 1 µM | 100 |
| C=CC(=O)N1CCC(C(=O)NCC(=O)N2CCN(c3nc(-c4cnc(N)nc4C(F)F)nc(N4CCOCC4)n3)CC2)CC1 | ABL1 T315I non-phosphorylated | binding | competition with immobilised ligand | 1 µM | 71 |
| C[C@H](c1cccc(C#N)c1)n1cc(Cl)cc(C(N)=O)c1=N | ABL1 Q252H phosphorylated | cell-free assay | competition with immobilised ligand | 1 µM | 84 |
| CNC(=O)[C@@H]1CC[C@@H](n2c(-c3ccc4cnccc4c3)nc3ccc(C(=O)NCc4cccc(C(N)=O)c4)cc32)C1 | ABL1 F317L phosphorylated | binding | competition with immobilised ligand | 1 µM | 95 |
| O=C(Nc1c[nH]nc1C(=O)NC1CCNCC1)c1cc(F)cc(F)c1 | ABL1 non-phosphorylated | binding | competition with immobilised ligand | 1 µM | 98 |
| CN(C)c1nccc(-c2cnc3ncccn23)n1 | Tyrosine-protein kinase ABL1, phosphorylated (ABL1, Homo sapiens, UniProt P00519) | binding | – | 1 µM | 57 |
| CCN1CCN(Cc2ccc(C(=O)Nc3ccc(C)c(Oc4ccc5c(c4)CC(=O)N5)c3)cc2C(F)(F)F)CC1 | ABL1 F317L non-phosphorylated | binding | competition with immobilised ligand | 1 µM | 2.9 |
| O=C(NCCCN1CCOCC1)c1ccc(Nc2ncc(Cl)c(-c3ccc(Cl)s3)n2)cc1 | ABL1 Y253F phosphorylated | binding | competition with immobilised ligand | 1 µM | 38 |
| C[C@@H]1CN(c2cc(-c3nn(C)c4ccc(OC5(C)CC5)cc34)ncn2)C[C@H](C)O1 | ABL1 T315I non-phosphorylated | cell-free assay | competition with immobilised ligand | 1 µM | 73 |
| O=C(NCCCN1CCOCC1)c1ccc(Nc2nccc(-c3cc4ccccc4s3)n2)cc1 | Tyrosine-protein kinase ABL1, phosphorylated (ABL1, Homo sapiens, UniProt P00519, H396P) | binding | competition with immobilised ligand | 1 µM | 61 |
| C[C@@H](c1ccc(-n2cnc3c(N)ncnc32)cc1)N1CCc2nn(C)c(Cc3ccccc3)c2C1=O | ABL1 F317L phosphorylated | binding | competition with immobilised ligand | 0.1 µM | 49 |
